Reference: ChEMBL document CHEMBL4138303, “Discovery and in Vitro Optimization of 3-Sulfamoylbenzamides as ROMK Inhibitors” (ACS Med Chem Lett, 2018)
Where a chain is given by its changes, count along the chain named. Activity calls are given as the source filed them. No cut-off for these calls is given here.

Key:
[1] = molecular target: Voltage-gated inwardly rectifying potassium channel KCNH2 (Homo sapiens, UniProt Q12809); test: Displacement of fluorescent-labelled dofetilide from human ERG expressed in HEK293 cell membrane homogenates; assay type: cell membranes
Summary of the method: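 Ki from displacement of a fluorescently labelled dofetilide derivative from membrane homogenates of HEK-293 cells stably expressing hERG (Kv11.1).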

[2] = Apparent permeability in MDCK2-LE cells; assay type: ADME, cell-based, Canis lupus familiaris, MDCK-II; settings: dog
[3] = molecular target: T1, ATP-sensitive inward rectifier potassium channel 1 (Homo sapiens, UniProt P48048); test: Inhibition of human ROMK2 expressed in HEK293 cells after 20 mins by Thallos-AM dye based fluorescence assay; assay type: cell-based
T1 sequence (P48048 whole entry): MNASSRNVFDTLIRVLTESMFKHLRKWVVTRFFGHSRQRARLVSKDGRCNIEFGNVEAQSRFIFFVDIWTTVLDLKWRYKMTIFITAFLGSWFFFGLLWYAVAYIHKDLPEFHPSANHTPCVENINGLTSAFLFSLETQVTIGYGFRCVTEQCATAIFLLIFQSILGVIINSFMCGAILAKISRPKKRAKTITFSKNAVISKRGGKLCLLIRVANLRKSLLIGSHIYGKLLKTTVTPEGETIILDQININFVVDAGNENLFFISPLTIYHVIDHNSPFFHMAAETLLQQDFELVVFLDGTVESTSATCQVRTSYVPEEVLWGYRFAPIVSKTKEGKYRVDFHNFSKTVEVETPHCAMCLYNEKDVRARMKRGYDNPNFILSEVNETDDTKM

[4] = Octanol-sodium phosphate buffer partition coefficient, log D of the compound at pH 7.4 by shake flask method; assay type: physicochemical
[5] = molecular target: T2, ATP-sensitive inward rectifier potassium channel 1 (Homo sapiens) (UniProt P48048); test: (§1) Inhibition of human ROMK1 expressed in HEK293 cells after 20 mins by Thallos-AM dye based fluorescence assay; assay type: cell-based
T2 sequence (whole entry): T1 sequence (P48048 whole entry)
Summary of the method: (§2)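 Tl+ flux assay on human or rat ROMK1, run as concentration-response. IC50 is the geometric mean of n≥3 replicates, also given as pIC50±SD. Rat ROMK1 testing went up to 30 µM.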

[6] = molecular target: T1, ATP-sensitive inward rectifier potassium channel 1; test: as §1; assay type: cell-based; summary of the method: as §2
[7] = molecular target: T1, ATP-sensitive inward rectifier potassium channel 1; test: Inhibition of human ROMK1 expressed in HEK293 cells at -75 mV holding potential by whole cell patch clamp method; assay type: cell-based
Summary of the method: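 Whole-cell patch clamp on human ROMK1. IC50 comes from a global fit to a five-point concentration-response curve with n≥4 per concentration, reported with 95% CI.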

[8] = molecular target: T3, ATP-sensitive inward rectifier potassium channel 1 (Rattus norvegicus, UniProt P35560); test: Inhibition of rat ROMK1 expressed in HEK293 cells after 20 mins by Thallos-AM dye based fluorescence assay; assay type: cell-based
T3 sequence (P35560 whole entry): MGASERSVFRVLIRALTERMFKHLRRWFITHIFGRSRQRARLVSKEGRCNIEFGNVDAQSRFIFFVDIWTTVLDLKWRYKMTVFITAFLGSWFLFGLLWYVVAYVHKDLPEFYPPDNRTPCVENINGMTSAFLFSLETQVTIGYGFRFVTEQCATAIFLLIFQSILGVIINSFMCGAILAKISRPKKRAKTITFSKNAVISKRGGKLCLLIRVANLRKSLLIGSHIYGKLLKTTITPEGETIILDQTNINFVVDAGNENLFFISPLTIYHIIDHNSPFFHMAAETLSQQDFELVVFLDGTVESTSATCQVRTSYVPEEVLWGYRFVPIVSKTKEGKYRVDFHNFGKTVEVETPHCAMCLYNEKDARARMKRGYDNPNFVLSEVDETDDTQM
Summary of the method: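 Thallium (Tl+) flux assay against rat ROMK1, with concentration-response testing up to 30 µM. IC50 values are geometric means of n≥3 replicates unless otherwise indicated and are also reported as pIC50±SD.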

[9] = Apparent intrinsic clearance in human liver microsomes; assay type: ADME, microsome; settings: read-out: CLH(app)
[10] = molecular target: T4, Kir2.1 (inward rectifier potassium channel 2) (Homo sapiens, UniProt P63252); test: Inhibition of Kir2.1 (unknown origin) expressed in CHO cells at 10 uM at -75 mV holding potential by whole cell patch clamp method relative to control; assay type: cell-based; settings: CHO cells expressing Kir2.1
T4 sequence (P63252 whole entry): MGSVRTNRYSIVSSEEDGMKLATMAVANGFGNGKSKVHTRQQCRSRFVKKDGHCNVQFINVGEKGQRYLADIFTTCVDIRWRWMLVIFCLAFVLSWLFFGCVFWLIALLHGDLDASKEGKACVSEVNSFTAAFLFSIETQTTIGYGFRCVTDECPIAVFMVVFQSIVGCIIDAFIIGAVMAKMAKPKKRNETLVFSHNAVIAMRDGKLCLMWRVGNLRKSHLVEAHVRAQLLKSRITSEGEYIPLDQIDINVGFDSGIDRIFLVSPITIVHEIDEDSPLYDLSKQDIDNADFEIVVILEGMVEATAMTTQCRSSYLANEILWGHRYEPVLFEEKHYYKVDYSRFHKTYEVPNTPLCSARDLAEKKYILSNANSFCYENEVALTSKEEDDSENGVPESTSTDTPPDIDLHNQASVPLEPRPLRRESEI
Summary of the method: (§3)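 Whole-cell patch-clamp recordings in CHO cells stably expressing either Kir2.1 or Kir4.1.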

[11] = molecular target: T5, ATP-sensitive inward rectifier potassium channel 10 (Homo sapiens) (UniProt P78508); test: Inhibition of Kir4.1 (unknown origin) expressed in CHO cells at 10 uM at -75 mV holding potential by whole cell patch clamp method relative to control; assay type: cell-based; summary of the method: as §3
T5 sequence (whole entry): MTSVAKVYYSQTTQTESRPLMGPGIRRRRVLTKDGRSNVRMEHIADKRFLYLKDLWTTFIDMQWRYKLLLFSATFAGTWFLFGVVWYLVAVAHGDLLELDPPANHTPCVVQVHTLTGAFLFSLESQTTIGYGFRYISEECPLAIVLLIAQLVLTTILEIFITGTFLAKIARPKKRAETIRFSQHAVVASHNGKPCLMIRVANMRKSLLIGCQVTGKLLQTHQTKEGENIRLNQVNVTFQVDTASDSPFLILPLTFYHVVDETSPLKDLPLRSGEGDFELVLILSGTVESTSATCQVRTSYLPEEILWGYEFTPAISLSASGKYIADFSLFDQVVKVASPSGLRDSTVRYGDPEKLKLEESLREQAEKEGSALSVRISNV

[12] = molecular target: T6, ATP-sensitive inward rectifier potassium channel 1 (Rattus norvegicus) (UniProt P35560); test: Inhibition of rat ROMK2 expressed in HEK293 cells at -75 mV holding potential by whole cell patch clamp method; assay type: cell-based
T6 sequence (whole entry): T3 sequence (P35560 whole entry)

[13] = system: T7, ATP-sensitive inward rectifier potassium channel 1 (Homo sapiens), P48048 [N171D]; test: Inhibition of human Kir1.1 N171D mutant expressed in HEK293 cells at 100 to 300 nM at -75 mV holding potential by whole cell patch clamp method; assay type: cell-based
T7 sequence (whole entry): T1 sequence (P48048 whole entry) with N171D
Summary of the method: (§4)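 Whole-cell currents were recorded under voltage clamp in HEK293 cells transiently expressing human ROMK K80M or the human ROMK K80M/N171D double mutant.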

[14] = system: T8, ATP-sensitive inward rectifier potassium channel 1 (Homo sapiens), P48048 [K80M]; test: Inhibition of human Kir1.1 K80M mutant expressed in HEK293 cells at 100 to 300 nM at -75 mV holding potential by whole cell patch clamp method; assay type: cell-based; summary of the method: as §4
T8 sequence (whole entry): T1 sequence (P48048 whole entry) with K80M

[15] = octanol/sodium phosphate buffer, read-out: logD

Voltage-gated inwardly rectifying potassium channel KCNH2, sequence (Q12809 whole entry): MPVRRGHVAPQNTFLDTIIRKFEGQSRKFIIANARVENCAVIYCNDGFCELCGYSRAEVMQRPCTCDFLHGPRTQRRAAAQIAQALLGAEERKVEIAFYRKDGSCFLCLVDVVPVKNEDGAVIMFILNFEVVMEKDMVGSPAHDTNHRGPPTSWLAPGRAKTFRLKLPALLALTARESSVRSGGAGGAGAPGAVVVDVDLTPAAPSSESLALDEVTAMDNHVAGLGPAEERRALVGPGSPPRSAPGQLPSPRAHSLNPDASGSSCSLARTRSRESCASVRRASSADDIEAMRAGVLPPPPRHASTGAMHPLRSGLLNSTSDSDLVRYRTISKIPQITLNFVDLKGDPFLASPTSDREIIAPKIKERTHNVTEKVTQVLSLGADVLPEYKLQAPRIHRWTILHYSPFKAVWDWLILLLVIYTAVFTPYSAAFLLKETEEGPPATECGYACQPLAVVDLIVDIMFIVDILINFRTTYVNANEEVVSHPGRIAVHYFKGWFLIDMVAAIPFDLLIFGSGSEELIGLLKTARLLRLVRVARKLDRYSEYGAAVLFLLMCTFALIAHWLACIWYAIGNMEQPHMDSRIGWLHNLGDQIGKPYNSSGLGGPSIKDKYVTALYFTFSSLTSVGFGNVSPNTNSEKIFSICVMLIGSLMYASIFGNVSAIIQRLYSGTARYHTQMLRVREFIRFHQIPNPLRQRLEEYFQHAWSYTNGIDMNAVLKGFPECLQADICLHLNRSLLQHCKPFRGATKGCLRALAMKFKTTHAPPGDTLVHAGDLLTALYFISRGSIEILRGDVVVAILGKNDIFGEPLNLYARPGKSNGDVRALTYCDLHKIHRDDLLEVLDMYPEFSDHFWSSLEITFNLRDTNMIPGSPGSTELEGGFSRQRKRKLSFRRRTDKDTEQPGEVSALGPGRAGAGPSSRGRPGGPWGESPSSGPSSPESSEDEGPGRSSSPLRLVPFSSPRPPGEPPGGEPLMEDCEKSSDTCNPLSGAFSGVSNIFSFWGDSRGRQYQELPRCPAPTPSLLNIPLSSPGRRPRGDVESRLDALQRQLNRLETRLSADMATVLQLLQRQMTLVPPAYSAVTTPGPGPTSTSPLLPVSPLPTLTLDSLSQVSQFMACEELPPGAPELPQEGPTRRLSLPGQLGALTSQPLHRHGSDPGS

SMILES | Ki [1] | Papp ([2]; MDCK, read-out: Papp) | IC50 [3] | logD [4, 15] | IC50 ([6]; read-out: IC50) | IC50 [8] | CLint scaled [9] | other results
Cc1noc(CNC(=O)c2ccc(C)c(S(=O)(=O)Nc3ccc(Cl)cc3)c2)n1 | > 40000 nM | 19 ×10⁻⁶ cm/s | 85 nM | 3 | 777 nM | > 30000 nM | 35 mL/min/kg | inhibition [5]: Dose-dependent effect; IC50 [7]: 62 nM
Cc1noc(CNC(=O)c2ccc(C)c(S(=O)(=O)Nc3ccc(-c4ccno4)cc3)c2)n1 | > 40000 nM | 6 ×10⁻⁶ cm/s | 110 nM | 2.3 |  |  | 25 mL/min/kg | 
COc1ccc(C(=O)NC(C)c2cnn(C)n2)cc1S(=O)(=O)Nc1ccc(Cl)cc1 (single isomer, unassigned; (-)) [listing 1 of 2 here] | 28000 nM | 16 ×10⁻⁶ cm/s | 160 nM | 2.6 | 391 nM | > 30000 nM | < 8 mL/min/kg | IC50 [7]: 61 nM
Cc1ccc(NS(=O)(=O)c2cccc(C(=O)NCc3nc(C)no3)c2)cc1 | > 40000 nM | 22 ×10⁻⁶ cm/s | 17000 nM | 2.3 |  |  | 9 mL/min/kg | 
COc1ccc(C(=O)NCc2nc(C)no2)cc1S(=O)(=O)Nc1ccc(C)cc1 | > 40000 nM | 8 ×10⁻⁶ cm/s | 1300 nM | 2.3 |  |  | 10 mL/min/kg | 
Cc1ccc(NS(=O)(=O)c2cc(C(=O)NCc3nc(C)no3)ccc2C)cc1 | > 40000 nM | 20 ×10⁻⁶ cm/s | 440 nM | 2.7 |  |  | 30 mL/min/kg | 
Cc1ccc(C(=O)NCc2cn(C)nn2)cc1S(=O)(=O)Nc1ccc(Cl)cc1 | > 40000 nM | 19 ×10⁻⁶ cm/s | 86 nM | 2.9 |  |  | < 9 mL/min/kg | 
Cc1ccc(NS(=O)(=O)c2cc(C(=O)NCc3cccnc3)ccc2C)cc1 | > 40000 nM | 15 ×10⁻⁶ cm/s | 6500 nM | 3 |  |  | 120 mL/min/kg | inhibition at 10 µM [10]: 13%; inhibition [11]: 19%
O=[N+]([O-])c1ccc2nc(COCc3nc4ccc([N+](=O)[O-])cc4[nH]3)[nH]c2c1 |  |  |  |  | 744 nM | 420 nM |  | 
Cc1ccc(C(=O)NCc2cn(C)nn2)cc1S(=O)(=O)Nc1ccc(-c2ccno2)cc1 | > 40000 nM | 12 ×10⁻⁶ cm/s | 280 nM | 2.4 | 1040 nM | > 30000 nM | < 8 mL/min/kg | inhibition [5]: Dose-dependent effect; IC50 ([6]; read-out: pIC50 (converted)): 1260 nM; IC50 [7]: 104 nM; inhibition [12]: inactive
Cc1noc(CNC(=O)c2ccc(C)c(S(=O)(=O)Nc3ccc(-c4cnco4)cc3)c2)n1 | > 40000 nM | 10 ×10⁻⁶ cm/s | 35 nM | 2.2 |  |  | 69 mL/min/kg | 
COc1ccc(C(=O)NC(C)c2cnn(C)n2)cc1S(=O)(=O)Nc1ccc(Cl)cc1 (single isomer, unassigned; (+)) | > 40000 nM |  | 13000 nM |  |  |  |  | Papp ([2]; mdck-ii): 11 ×10⁻⁶ cm/s; logD ([4]; octanol/water): 2.7
COc1ccc(C(=O)NC(C)c2cnn(C)n2)cc1S(=O)(=O)Nc1ccc(Cl)cc1 (single isomer, unassigned; (-)) [listing 2 of 2 here] |  |  |  |  |  |  |  | inhibition [5]: Dose-dependent effect; inhibition [12]: inactive; inhibition [13]: Active; inhibition [14]: Active
